Screening data: PubChem, Broad Institute
E-sel inducer = induces E-selectin expression in human endothelial cells; HUVEC E-selectin immunofluorescence imaging; normalized: neutral wells 0, TNF-alpha wells 100; actives 0.37% (n = 260,000); P16581; activation, % at 7.58 µM;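 active means mean E-selectin-positive cell signal at least 10% of the positive control, reached in at least 60% of replicates, without over 20% cell loss; inconclusive means no rule given, readout overlaps actives, possibly toxicity-flagged; inactive means the rest, including those meeting only one limit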
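Assay system: HUVEC, human umbilical vein endothelial cells / Amount: 3,000 HUVEC/well / Controls: TNF-alpha positive control, DMSO neutral control / Compound dosing: single concentration / Medium: EGM-2 over gelatin coat / Evaluation: percent E-selectin-positive cells / Signal: immunofluorescence imaging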
DENV2 CPE rescue = inhibitors of DENV2 cytopathic effect. AID 651640. CPE inhibition, % at 9.99 µM. DENV2-infected cells, cytopathic effect rescue, plate reader. actives 1.7% (n = 350,000); in the data active means CPE inhibition above about 20%, passing the limit was not always enough; inconclusive means no clear call, values can overlap the other calls; tested in BHK-21 cells;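 further: 0% = median of neutral control wells and 100% = median of positive control wells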
SIRT5 block = blocks human SIRT5 desuccinylation of peptide | AID 652115 | Q9NXA8 | inhibition, % at 15 µM | actives 1.1% (n = 330,000) | Purified SirT5, succinyl-peptide AMC, trypsin-coupled fluorescence; in the data active means inhibition above about 15%; inconclusive means no clear call, values can overlap the other calls
Target sequence (Q9NXA8 whole entry, looked up): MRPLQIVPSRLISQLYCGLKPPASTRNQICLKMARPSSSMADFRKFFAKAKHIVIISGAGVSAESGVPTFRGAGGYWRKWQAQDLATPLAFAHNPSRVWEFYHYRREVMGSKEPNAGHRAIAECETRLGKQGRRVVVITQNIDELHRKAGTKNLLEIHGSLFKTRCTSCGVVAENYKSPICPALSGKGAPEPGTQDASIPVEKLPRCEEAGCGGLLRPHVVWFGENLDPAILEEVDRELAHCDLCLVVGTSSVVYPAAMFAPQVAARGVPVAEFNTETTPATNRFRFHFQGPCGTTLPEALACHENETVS
An asterisk follows results filed as active; ? = inconclusive; nt = not tested or not shown; ! = not active in a repeat. In the library only some 2.8% were active in any assay of this set; here they are far more common.

SMILES	E-sel inducer	DENV2 CPE rescue	SIRT5 block
COc1ccc(NC(=O)N(C)C[C@H]2Oc3ncc(C#CCN(C)C)cc3C(=O)N([C@@H](C)CO)C[C@@H]2C)cc1	0.5	nt	21.9*
COc1ccc(NC(=O)CN(C)CC(=O)Nc2ccc3c(c2)CCC3)cc1	nt	10.0	112.0*
O=C(Nc1ccccc1F)N1CCCCN2[C@H](CO)[C@@H](c3ccc(C4=CCCCC4)cc3)[C@H]2C1	nt	3.0	4.1
Cc1cc(S(=O)(=O)NC(=O)[C@H]2O[C@@H](n3ccc(=O)[nH]c3=O)[C@H](O)[C@@H]2O)ccc1Br	0.2	20.1*	-2.3
CCCN1C[C@@H](C)[C@H](OC)CN(C)C(=O)c2cc(NC(=O)c3cccc(F)c3)ccc2OC[C@H]1C	-0.2	-0.5	7.1
COC(=O)CCc1c[nH]c2ccc([N+](=O)[O-])cc12	0.0	-4.4	1.3
Cc1noc(C)c1NC(=O)N(C)C[C@@H]1Oc2ccc(NC(=O)NC3CCCCC3)cc2C(=O)N([C@H](C)CO)C[C@H]1C	-0.1	12.3	-1.1
CSc1ncnc2c1ncn2CCCN[C@H](C)c1cccc2ccccc12	0.0	9.3	-0.7
C[C@@H]1CN([C@H](C)CO)S(=O)(=O)c2ccc(C#Cc3ccccn3)cc2O[C@@H]1CN(C)C(=O)C1CC1	-0.8	-0.9	-0.5
O=C(CN1C(=O)C(=O)N(Cc2ccccc2)C1=O)Nc1cc(Cl)cc(Cl)c1	0.6	nt	-7.0
Cn1ccnc1SCC(=O)Nc1cccc(C#N)c1	-0.1	87.3*	-2.8
Cc1ccc(-c2ccc3c(c2)O[C@@H](CN(C)C(=O)Nc2ccccc2)[C@@H](C)CN([C@@H](C)CO)S3(=O)=O)cc1	1.2	2.5	6.7
CC(C)NC(=O)Nc1ccc2c(c1)C(=O)N([C@@H](C)CO)C[C@H](C)[C@H](CN(C)Cc1ccc(-c3ccccc3)cc1)O2	0.6	0.1	0.4
COC(=O)[C@H]1[C@H](CO)[C@H]2Cn3c(ccc(C4=CCCC4)c3=O)[C@H]2N1CC1CCOCC1	1.1	70.8*	-0.6
COc1ccc(NC(=O)Nc2ccc3c(c2)C(=O)N([C@H](C)CO)C[C@H](C)[C@H](CN(C)C(=O)C2CCCCC2)OCCCC[C@H](C)O3)cc1	0.6	7.2	1.2
Cc1ccccc1S(=O)(=O)N1CC[C@@H]2[C@@H](CO)N(C)c3ccc(-c4ccccc4)cc3[C@@H]21	-0.4	-1.1	nt
C[C@@H]1CN([C@H](C)CO)C(=O)c2cc(C#Cc3ccc(F)cc3)cnc2O[C@@H]1CN(C)C(=O)Nc1ccc(F)cc1	-0.2	6.8	-2.5
COC(=O)C[C@@H]1CC[C@@H]2[C@H](COc3ccc(NC(=O)NCc4ccccc4)cc3C(=O)N2C)O1	0.0	nt	nt
Cc1noc(C)c1S(=O)(=O)Nc1ccc2c(c1)C(=O)N([C@H](C)CO)C[C@H](C)[C@@H](CN(C)Cc1ccc(Cl)c(Cl)c1)OCCCC[C@H](C)O2	-0.2	1.1	15.5*
COc1ccc(S(=O)(=O)N(C)C[C@@H]2Oc3ccc(N(C)C)cc3C(=O)N([C@@H](C)CO)C[C@H]2C)cc1	nt	-0.5	0.2
O=C(OCC(=O)c1c[nH]c2ccccc12)c1cncc(Br)c1	nt	-6.3	2.8
CCOC(=O)C1=CN2CCCC[C@@H]2CC1=O	-0.1	-8.8	nt
C[C@H](NC(=O)[C@@H]1[C@@H](CO)[C@@H]2Cn3c(cccc3=O)[C@@H]2N1CC1CCCCC1)c1ccccc1	-0.8	1.7	-1.8
COc1cc2nc3n(c(=O)c2cc1OC)-c1cc2ccccc2cc1C(=O)NC3Cc1ccccc1 (stereo not drawn)	0.8	-5.6	-3.3
CC(C)(C)OC(=O)NC(CC(=O)OCc1ccccc1)C(=O)O (stereo not drawn)	nt	47.1*	-1.6
SMILES	E-sel inducer	DENV2 CPE rescue	SIRT5 block
CC(=O)N(C)C[C@@H]1Oc2cc(C3=CCCCC3)ccc2S(=O)(=O)N([C@H](C)CO)C[C@H]1C	-0.5	nt	nt
CCOC(=O)CC1C(=O)NCCN1C1CCCC1 (stereo not drawn)	1.3	5.3	20.0*
COc1ccc(NC(=O)Nc2ccc3c(c2)C(=O)N([C@@H](C)CO)C[C@@H](C)[C@@H](CN(C)S(C)(=O)=O)O3)cc1	0.1	-8.8	0.3
COc1ccccc1C(=O)N/C(=C\c1ccccc1)C(=O)NC(Cc1ccccc1)C(=O)O (stereo not drawn)	nt	4.3	69.9*
COc1ccc(NC(=O)N(C)C[C@H]2Oc3ccc(NS(=O)(=O)c4c(C)noc4C)cc3C(=O)N([C@H](C)CO)C[C@@H]2C)cc1	0.1	22.0*	-4.2
C/C=C/c1cnc2c(c1)C(=O)N([C@H](C)CO)C[C@H](C)[C@@H](CN(C)S(=O)(=O)c1ccccc1)O2	0.3	-10.7	-3.0
O=C(c1cnccn1)N1CC[C@@H]2[C@@H](CO)Nc3ccc(-c4ccccc4F)cc3[C@@H]21	0.0	113.8*	1.0
C[C@H](CO)N1C[C@H](C)[C@H](CN(C)Cc2ccc(C(=O)O)cc2)Oc2cc(/C=C/c3ccccc3)ccc2S1(=O)=O	0.0	3.8	-0.8
